Laboratory results: ChEMBL document CHEMBL4613270, “Structure-Activity Relationship Study Enables the Discovery of a Novel Berberine Analogue as the RXRα Activator to Inhibit Colon Cancer” (J Med Chem, 2020)
Activity calls are given as the source filed them. The rule behind the calls is not given here.

How the values were obtained:
[1] = target: T1, Retinoic acid receptor RXR-alpha (Homo sapiens) (UniProt P19793); experiment: In-vivo activation of RXRalpha in BALB/c mouse xenografted with human KM12C cells assessed as increase in p21 (WAF1/CIP) protein expression at 100 mg/kg, ig dosed daily for 15 days by Western blot analysis; assay type: functional, organism-based
T1 sequence (whole entry): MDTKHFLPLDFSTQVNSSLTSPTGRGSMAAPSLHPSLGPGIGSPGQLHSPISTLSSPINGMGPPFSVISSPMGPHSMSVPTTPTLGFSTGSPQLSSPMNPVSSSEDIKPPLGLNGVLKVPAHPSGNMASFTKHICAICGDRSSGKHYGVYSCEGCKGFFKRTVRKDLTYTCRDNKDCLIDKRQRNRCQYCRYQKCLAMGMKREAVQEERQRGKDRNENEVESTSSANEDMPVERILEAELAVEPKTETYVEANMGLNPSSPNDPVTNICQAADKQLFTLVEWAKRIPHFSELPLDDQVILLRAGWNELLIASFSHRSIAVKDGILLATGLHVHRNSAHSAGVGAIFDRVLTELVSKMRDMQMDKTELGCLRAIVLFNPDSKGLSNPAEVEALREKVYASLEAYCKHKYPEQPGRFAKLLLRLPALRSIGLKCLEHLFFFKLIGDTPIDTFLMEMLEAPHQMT

[2] = Hepatotoxicity in BALB/c mouse xenografted with human KM12C cells assessed as induction of hepatomegaly by measuring body weight ratio at 100 mg/kg, ig dosed daily for 15 days; assay type: toxicity, organism-based; details: in vivo, po, 360 h
[3] = target: T1, Retinoic acid receptor RXR-alpha (Homo sapiens); experiment: In-vivo activation of RXRalpha in BALB/c mouse xenografted with human KM12C cells assessed as reduction in c-Myc mRNA expression at 100 mg/kg, ig dosed daily for 15 days by real-time PCR analysis; assay type: functional, organism-based
Outline: (§1)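 KM12C cells (1×10^6 per mouse in 100 μL HBSS) injected subcutaneously into both flanks of nude mice; after seven days, randomized to three groups, dosed intragastrically once daily for 15 days with vehicle (CMC-Na) or 100 mg/kg compound; mice euthanized and tumors removed for analysis.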

[4] = Hepatotoxicity in BALB/c mouse xenografted with human KM12C cells assessed as induction of hepatocellular morphology damage at 100 mg/kg, ig dosed daily for 15 days by H and E staining; assay type: toxicity, organism-based; details: in vivo, po, 360 h
[5] = target: T1, Retinoic acid receptor RXR-alpha (Homo sapiens); experiment: Activation of RXRalpha in human HCT116 cells assessed as increase transactivational activity on RXRE at 30 to 60 uM incubated for 15 hrs by luciferase reporter gene assay; assay type: cell-based; details: HCT-116
Outline: (§2)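 Endogenous RXRα transactivation on an RXRE luciferase reporter, lipofection-transfected; compound added 20 h post-transfection for 15 h; lysis in passive lysis buffer at 4 °C, 1 h; firefly and Renilla luciferase activities read by dual-luciferase assay.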

[6] = target: T1, Retinoic acid receptor RXR-alpha (Homo sapiens); experiment: Activation of RXRalpha in human KM12C cells assessed as reduction in c-Myc protein expression at 25 to 50 uM incubated for 15 hrs by Western blot analysis; assay type: cell-based
[7] = system: HCT-116; experiment: Inhibition of cell proliferation of human HCT116 cells at 30 to 60 uM incubated for 15 hrs by EdU assay; assay type: functional, cell-based
Outline: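 Colon cancer cells treated for 15 h. Proliferation measured in 96-well plates using an EdU incorporation kit, with cells examined under a fluorescence microscope.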

[8] = MRT (infinity) in Sprague-Dawley rat at 100 mg/kg, ig measured after 0.083 to 36 hrs by LC-MS/MS analysis; assay type: ADME, organism-based; details: in vivo, po
Outline: (§3)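 SD rats (200 ± 20 g) randomized to three groups; single intragastric dose of 100 mg/kg or vehicle (0.5% CMC-Na). Tail-vein blood (0.5 mL) drawn at 0.083, 0.25, 0.5, 1, 2, 4, 8, 12, 24 and 36 h. Plasma separated by centrifugation at 2000 rpm for 10 min, frozen at -80 °C, then quantified by LC-MS/MS.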

[9] = Toxicity in BALB/c mouse xenografted with human KM12C cells assessed as effect on biochemical parameter by measuring total cholesterol level at 100 mg/kg, ig dosed daily for 15 days by automatic chemistry analyzer based analysis (reference value: 2.32 +/- 0.11 mmol/L); assay type: organism-based; details: in vivo, po, 360 h
[10] = target: T1, Retinoic acid receptor RXR-alpha (Homo sapiens); experiment: In-vivo activation of RXRalpha in BALB/c mouse xenografted with human KM12C cells assessed as reduction in c-Myc protein expression at 100 mg/kg, ig dosed daily for 15 days by immunohistochemistry analysis; assay type: functional, organism-based; outline: as §1
[11] = target: T1, Retinoic acid receptor RXR-alpha (Homo sapiens); experiment: Activation of RXRalpha in human KM12C cells assessed as increase transactivational activity on RXRE at 25 to 50 uM incubated for 15 hrs by luciferase reporter gene assay; assay type: cell-based; outline: as §2
[12] = Toxicity in BALB/c mouse xenografted with human KM12C cells assessed as effect on biochemical parameter by measuring TBIL level at 100 mg/kg, ig dosed daily for 15 days by automatic chemistry analyzer based analysis (reference value: 0.28 +/- 0.024 umol/L); assay type: organism-based; details: in vivo, po, 360 h
[13] = target: T1, Retinoic acid receptor RXR-alpha (Homo sapiens); experiment: Activation of RXRalpha in human KM12C cells assessed as reduction in c-Myc mRNA expression at 25 to 50 uM incubated for 15 hrs in presence of RXRalpha shRNA by real-time PCR analysis; assay type: cell-based
[14] = Toxicity in BALB/c mouse xenografted with human KM12C cells assessed as effect on biochemical parameter by measuring AST level at 100 mg/kg, ig dosed daily for 15 days by automatic chemistry analyzer based analysis (reference value: 157.15 +/- 8.41 U/L); assay type: organism-based; details: in vivo, po, 360 h
[15] = Bioavailability in Sprague-Dawley rat at 100 mg/kg, ig measured after 0.083 to 36 hrs by LC-MS/MS analysis; assay type: ADME, organism-based; details: in vivo, po; outline: as §3
[16] = target: T1, Retinoic acid receptor RXR-alpha (Homo sapiens); experiment: In-vivo activation of RXRalpha in BALB/c mouse xenografted with human KM12C cells assessed as increase in p21 (WAF1/CIP1) mRNA expression at 100 mg/kg, ig dosed daily for 15 days by real-time PCR analysis; assay type: functional, organism-based
[17] = target: T1, Retinoic acid receptor RXR-alpha (Homo sapiens); experiment: Activation of RXRalpha in human KM12C cells assessed as reduction in c-Myc protein expression at 25 to 50 uM incubated for 15 hrs in presence of RXRalpha shRNA by Western blot analysis; assay type: cell-based
[18] = Hepatotoxicity in BALB/c mouse xenografted with human KM12C cells assessed as induction of necrotic hepatocytes at 100 mg/kg, ig dosed daily for 15 days by H and E staining; assay type: toxicity, organism-based; details: in vivo, po, 360 h
[19] = Toxicity in BALB/c mouse xenografted with human KM12C cells assessed as effect on biochemical parameter by measuring ALP level at 100 mg/kg, ig dosed daily for 15 days by automatic chemistry analyzer based analysis (reference value: 76.53 +/- 4.31 U/L); assay type: organism-based; details: in vivo, po, 360 h
[20] = target: T1, Retinoic acid receptor RXR-alpha (Homo sapiens); experiment: Activation of RXRalpha (unknown origin) expressed in human SW620 cells co-expressing beta-catenin assessed as induction of RXRalpha interaction with beta-catenin at 40 to 80 uM incubated for 15 hrs by mammalian two-hybrid assay; assay type: cell-based; details: SW-620
Outline: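 Mammalian two-hybrid: cells co-transfected by lipofection with pBIND-β-catenin/S33Y plus pACT-RXRα (RXRα–β-catenin) or pACT-c-Cbl (β-catenin–c-Cbl); 20 h after transfection, compound added for 15 h; cells lysed in passive lysis buffer, 4 °C, 1 h; firefly and Renilla luciferase read by dual-luciferase kit.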

Structure (SMILES)	Activity [1]	Activity [2]	Activity [3]	Activity [4]	Activity [5]	Activity [6]	inhibition [7]	MRT inf [8] [h]	Activity [9] [mmol/L]	Activity [10]	Activity [11]	Activity [12] [µmol/L]	Activity [13]	Activity [14] [U/L]	bioavailability [15] [%]	Activity [16]	Activity [17]	Activity [18]	Activity [19] [U/L]	Activity [20]
COc1ccc2c(c1)CC[n+]1cc3c(OC)cccc3cc1-2.[Cl-]	Active	Non-Toxic	Active	Non-Toxic	Active	Active	Active	15.7	2.49	Active	Active	0.21	inactive	158.36	14.2	Active	inactive	Non-Toxic	78.35	Active
COc1ccc2cc3[n+](cc2c1OC)CCc1cc2c(cc1-3)OCO2.[Cl-] [BERBERINE CHLORIDE]	Active	–	Active	–	–	Active	–	31.5	2.35	Active	–	0.26	–	177.86	0.544	Active	–	–	71.28	Active
